Assay results from ChEMBL document CHEMBL1949554, “Peptidomimetics containing a vinyl ketone warhead as falcipain-2 inhibitors” (Eur J Med Chem, 2011).
The source made the active and inactive calls. No cut-off for these calls is given here.

Legend:
[1] = target: T1, Procathepsin L (Homo sapiens, UniProt P07711); test: Inhibition of human cathepsin L using Cbz-Phe-Arg-AMC as substrate by spectrofluorometer analysis
Target sequence in this assay (P07711 whole entry): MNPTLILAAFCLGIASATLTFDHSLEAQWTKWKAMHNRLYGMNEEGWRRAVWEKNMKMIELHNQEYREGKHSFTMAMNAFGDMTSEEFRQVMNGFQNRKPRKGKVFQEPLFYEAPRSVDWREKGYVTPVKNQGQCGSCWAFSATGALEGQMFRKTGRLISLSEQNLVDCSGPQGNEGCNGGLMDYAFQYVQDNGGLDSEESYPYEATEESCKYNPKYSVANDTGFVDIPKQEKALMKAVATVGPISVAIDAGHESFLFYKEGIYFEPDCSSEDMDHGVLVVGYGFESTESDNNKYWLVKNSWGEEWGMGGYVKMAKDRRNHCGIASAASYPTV

[2] = target: Cathepsin B (Homo sapiens, UniProt P07858); test: Inhibition of human cathepsin-B using Cbz-Phe-Arg-AMC as substrate by spectrofluorometer analysis
[3] = Inhibition of Plasmodium falciparum Falcipain 2 using Cbz-Phe-Arg-AMC as substrate after 15 mins by spectrofluorometer analysis
In short: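 Continuous progress-curve assay in 50 mM sodium acetate pH 5.5 with 10 mM DTT, Cbz-Phe-Arg-AMC as substrate, inhibitors from DMSO stocks. AMC release read (ex 365, em 460 nm) for 15 min at room temperature. kobs from the fit F = A(1−exp(−kobs·t)) + B. Hyperbolic kobs vs [I] gave kinac and KI; linear plots gave k2nd = kobs/[I]. At least two independent runs, each in duplicate.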

[4] = test system: Plasmodium falciparum; test: Inhibition of Plasmodium falciparum Falcipain 2 using Cbz-Phe-Arg-AMC as substrate at 30 uM after 15 mins by spectrofluorometer analysis
In short: (§1)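 Single-concentration screen at 100 and 30 inhibitor concentration, with an equal amount of DMSO as negative control and E-64 as positive control. AMC release from Cbz-Phe-Arg-AMC was followed fluorimetrically (ex 365, em 460 nm) as continuous increase in fluorescence. Percent inhibition is relative to DMSO. At least two independent measurements, each in duplicate.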

[5] = test system: Plasmodium falciparum; test: Inhibition of Plasmodium falciparum Falcipain 2 using Cbz-Phe-Arg-AMC as substrate at 100 uM after 15 mins by spectrofluorometer analysis; in short: as §1
[6] = test system: Plasmodium falciparum; test: Antiplasmodial activity against Plasmodium falciparum FCBR; type: functional, organism-based; settings: FCBR/Columbia
[7] = target: T1, Procathepsin L; settings: 5 to 50 uM
Target sequence in this assay (P07711 114-333 limits assumed): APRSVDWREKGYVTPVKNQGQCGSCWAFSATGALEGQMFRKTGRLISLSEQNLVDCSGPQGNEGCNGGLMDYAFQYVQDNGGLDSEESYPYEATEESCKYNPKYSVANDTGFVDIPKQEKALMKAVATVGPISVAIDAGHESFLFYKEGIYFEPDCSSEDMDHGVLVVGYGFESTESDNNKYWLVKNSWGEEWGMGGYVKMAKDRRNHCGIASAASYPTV

Compound | Ki ([1]; read-out: Ki) [µM] | Ki [2] [µM] | also measured
CC(=O)/C=C/CNC(=O)CN1C(=O)[C@@H](CNCC(C)C)N=C(c2ccccc2)c2ccccc21 | > 140 | > 100 | Ki [3]: > 100 µM
CC(=O)/C=C/CNC(=O)CN1C(=O)[C@@H](CN2CCCCC2)N=C(c2ccccc2)c2ccccc21 | > 100 | > 100 | inhibition [4]: inactive; inhibition [5]: 80%
CC(=O)/C=C/CNC(=O)CN1C(=O)[C@@H](CN2CCOCC2)N=C(c2ccccc2)c2ccccc21 | – | > 100 | –
CC(=O)/C=C/CNC(=O)CN1C(=O)[C@@H](COC(=O)Nc2ccc(Cl)cc2C(F)(F)F)N=C(C)c2ccccc21 | 82 | – | IC50 [6]: > 100 µM
CC(=O)/C=C/CNC(=O)CN1C(=O)[C@@H](COC(=O)Nc2ccc(Cl)cc2C(F)(F)F)N=C(c2ccccc2)c2ccccc21 | – | – | Ki ([1]; read-out: Ki(app)): 8.6 µM; inhibition [7]: tde
